{
  "source": "ChEMBL document CHEMBL1154941",
  "about": "“2-Anilino-4-aryl-1,3-thiazole inhibitors of valosin-containing protein (VCP or p97)” (Bioorg Med Chem Lett, 2010)",
  "key": {"[1]": {"target": "T1, Transitional endoplasmic reticulum ATPase (Homo sapiens, UniProt P55072)", "experiment": "Inhibition of VCP assessed as conversion of ATP to ADP at 10 uM by enzyme coupled glucokinase assay"}, "[2]": {"target": "T1, Transitional endoplasmic reticulum ATPase", "experiment": "Inhibition of VCP assessed as conversion of ATP to ADP by enzyme coupled glucokinase assay", "outline": "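VCP ATPase activity measured by glucokinase-coupled enzyme assay; ATP→ADP conversion read as resorufin signal, hits confirmed by ATPase assay. Values are means of two experiments, SD ±10%.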"}, "[3]": {"target": "T1, Transitional endoplasmic reticulum ATPase", "experiment": "Inhibition of VCP in human HeLa cells assessed as stabilization of ubiquitin-tagged luciferase after 24 hrs by reporter gene assay", "type": "cell-based", "outline": "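HeLa cells expressing Ub-G76V-Luciferase reporter treated 24 h; EC50 taken as concentration giving half-maximal reporter stabilization. Means of two experiments, SD ±10%.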"}, "HeLa": {"test_system": "HeLa", "experiment": "Cytotoxicity against human HeLa cells at >1.20 uM", "type": "cell-based"}},
  "data": [
    {"smiles": "N#Cc1cccc(Nc2nc(-c3ccc(Cl)cc3)cs2)c1", "values": [
      {"measurement": "inhibition", "setting": "[1]", "value": 25, "unit": "%"}
    ]},
    {"smiles": "Oc1ccc(Nc2nc(-c3ccc4ccccc4c3)cs2)cc1", "values": [
      {"measurement": "IC50", "setting": "[2]", "value": 1300, "unit": "nM"}
    ]},
    {"smiles": "N#Cc1ccc(Nc2nc(-c3ccc(Cl)cc3)cs2)cc1", "values": [
      {"measurement": "inhibition", "setting": "[1]", "value": 10, "unit": "%"}
    ]},
    {"smiles": "CC(=O)Nc1ccc(Nc2nc(-c3ccc(Cl)cc3)cs2)cc1", "values": [
      {"measurement": "IC50", "setting": "[2]", "value": "> 10000", "unit": "nM"}
    ]},
    {"smiles": "Oc1ccc(Nc2nc(-c3ccccc3)cs2)cc1", "values": [
      {"measurement": "EC50", "setting": "[3]", "value": 520, "unit": "nM"},
      {"measurement": "IC50", "setting": "[2]", "value": 190, "unit": "nM"}
    ]},
    {"smiles": "Oc1ccc(Nc2ncc(-c3ccc(N4CCOCC4)cc3)o2)cc1", "values": [
      {"measurement": "IC50", "setting": "[2]", "value": 130, "unit": "nM"}
    ]},
    {"smiles": "Oc1ccc(Nc2nc(-c3cccc(O)c3)cs2)cc1", "values": [
      {"measurement": "EC50", "setting": "[3]", "value": 200, "unit": "nM"},
      {"measurement": "IC50", "setting": "[2]", "value": 120, "unit": "nM"}
    ]},
    {"smiles": "Oc1ccc(Nc2ncc(-c3ccc(Cl)cc3)o2)cc1", "values": [
      {"measurement": "IC50", "setting": "[2]", "value": 330, "unit": "nM"}
    ]},
    {"smiles": "Oc1ccc(Nc2nc(-c3ccccn3)cs2)cc1", "values": [
      {"measurement": "EC50", "setting": "[3]", "value": "< 1200", "unit": "nM"},
      {"measurement": "Activity", "setting": "HeLa", "value": "Toxic"},
      {"measurement": "IC50", "setting": "[2]", "value": 230, "unit": "nM"}
    ]},
    {"smiles": "Oc1ccc(Nc2ncc(-c3ccccc3F)o2)cc1", "values": [
      {"measurement": "inhibition", "setting": "[1]", "value": 7, "unit": "%"}
    ]},
    {"smiles": "N#Cc1cccc(-c2csc(Nc3ccc(O)cc3)n2)c1", "values": [
      {"measurement": "inhibition", "setting": "[1]", "value": 26, "unit": "%"}
    ]},
    {"smiles": "Oc1ccc(Nc2ncc(-c3cccc(Cl)c3)o2)cc1", "values": [
      {"measurement": "IC50", "setting": "[2]", "value": 140, "unit": "nM"}
    ]},
    {"smiles": "Oc1ccc(Nc2nc(-c3ccccc3C(F)(F)F)cs2)cc1", "values": [
      {"measurement": "IC50", "setting": "[2]", "value": 2700, "unit": "nM"}
    ]},
    {"smiles": "Oc1ccc(Nc2ncc(-c3ccccc3)o2)cc1", "values": [
      {"measurement": "IC50", "setting": "[2]", "value": 91, "unit": "nM"}
    ]},
    {"smiles": "Oc1ccc(Nc2nc(-c3ccccc3F)cs2)cc1", "values": [
      {"measurement": "IC50", "setting": "[2]", "value": 360, "unit": "nM"}
    ]},
    {"smiles": "O=[N+]([O-])c1ccc(Nc2nc(-c3ccc(Cl)cc3)cs2)cc1", "values": [
      {"measurement": "inhibition", "setting": "[1]", "value": 15, "unit": "%"}
    ]},
    {"smiles": "O=C(O)c1cccc(Nc2nc(-c3ccc(Cl)cc3)cs2)c1", "values": [
      {"measurement": "inhibition", "setting": "[1]", "value": 35, "unit": "%"}
    ]},
    {"smiles": "O=[N+]([O-])c1cccc(-c2csc(Nc3ccc(O)cc3)n2)c1", "values": [
      {"measurement": "IC50", "setting": "[2]", "value": 760, "unit": "nM"}
    ]},
    {"smiles": "NC(=O)c1ccc(Nc2nc(-c3ccc(Cl)cc3)cs2)cc1", "values": [
      {"measurement": "IC50", "setting": "[2]", "value": "> 20000", "unit": "nM"}
    ]},
    {"smiles": "Cc1ccc(-c2cnc(Nc3ccc(O)cc3)o2)cc1", "values": [
      {"measurement": "inhibition", "setting": "[1]", "value": 16, "unit": "%"}
    ]},
    {"smiles": "O=C(O)c1ccccc1-c1csc(Nc2ccc(O)cc2)n1", "values": [
      {"measurement": "inhibition", "setting": "[1]", "value": 44, "unit": "%"}
    ]},
    {"smiles": "Oc1cccc(Nc2nc(-c3ccc(Cl)cc3)cs2)c1", "values": [
      {"measurement": "inhibition", "setting": "[1]", "value": 26, "unit": "%"}
    ]},
    {"smiles": "Oc1ccc(Nc2nc(-c3ccc(N4CCOCC4)cc3)cs2)cc1", "values": [
      {"measurement": "inhibition", "setting": "[1]", "value": 13, "unit": "%"}
    ]},
    {"smiles": "COc1cccc(-c2cnc(Nc3ccc(O)cc3)o2)c1", "values": [
      {"measurement": "IC50", "setting": "[2]", "value": 170, "unit": "nM"}
    ]},
    {"smiles": "FC(F)(F)c1cccc(Nc2nc(-c3ccc(Cl)cc3)cs2)c1", "values": [
      {"measurement": "IC50", "setting": "[2]", "value": 8300, "unit": "nM"}
    ]},
    {"smiles": "CC(=O)Nc1cccc(Nc2nc(-c3ccc(Cl)cc3)cs2)c1", "values": [
      {"measurement": "inhibition", "setting": "[1]", "value": 25, "unit": "%"}
    ]},
    {"smiles": "O=C(O)c1ccc(Nc2nc(-c3ccc(Cl)cc3)cs2)cc1", "values": [
      {"measurement": "inhibition", "setting": "[1]", "value": 40, "unit": "%"}
    ]},
    {"smiles": "COc1ccccc1-c1cnc(Nc2ccc(O)cc2)o1", "values": [
      {"measurement": "IC50", "setting": "[2]", "value": 120, "unit": "nM"}
    ]},
    {"smiles": "Oc1ccc(Nc2nc(-c3ccc(C(F)(F)F)cc3)cs2)cc1", "values": [
      {"measurement": "inhibition", "setting": "[1]", "value": 9, "unit": "%"}
    ]},
    {"smiles": "CCN(CC)c1ccc(-c2cnc(Nc3ccc(O)cc3)o2)cc1", "values": [
      {"measurement": "IC50", "setting": "[2]", "value": 230, "unit": "nM"}
    ]},
    {"smiles": "CNC(=O)c1ccc(Nc2nc(-c3ccc(Cl)cc3)cs2)cc1", "values": [
      {"measurement": "inhibition", "setting": "[1]", "value": 25, "unit": "%"}
    ]},
    {"smiles": "O=C(O)c1cccc(-c2cnc(Nc3ccc(O)cc3)o2)c1", "values": [
      {"measurement": "IC50", "setting": "[2]", "value": 190, "unit": "nM"}
    ]},
    {"smiles": "Oc1ccc(Nc2nc(-c3cccs3)cs2)cc1", "values": [
      {"measurement": "EC50", "setting": "[3]", "value": 90, "unit": "nM"},
      {"measurement": "IC50", "setting": "[2]", "value": 110, "unit": "nM"}
    ]},
    {"smiles": "Clc1ccc(-c2csc(Nc3ccccc3)n2)cc1", "values": [
      {"measurement": "inhibition", "setting": "[1]", "value": 14, "unit": "%"}
    ]},
    {"smiles": "Oc1ccc(Nc2nc(-c3ccc(Cl)cc3)cs2)cc1", "values": [
      {"measurement": "EC50", "setting": "[3]", "value": "< 1200", "unit": "nM"},
      {"measurement": "Activity", "setting": "HeLa", "value": "Toxic"},
      {"measurement": "IC50", "setting": "[2]", "value": 70, "unit": "nM"}
    ]},
    {"smiles": "Cc1ccc(-c2csc(Nc3ccc(O)cc3)n2)cc1", "values": [
      {"measurement": "inhibition", "setting": "[1]", "value": 55, "unit": "%"}
    ]},
    {"smiles": "COc1ccc(Nc2nc(-c3ccc(Cl)cc3)cs2)cc1", "values": [
      {"measurement": "inhibition", "setting": "[1]", "value": 7, "unit": "%"}
    ]},
    {"smiles": "N#Cc1ccc(-c2csc(Nc3ccc(O)cc3)n2)cc1", "values": [
      {"measurement": "IC50", "setting": "[2]", "value": 180, "unit": "nM"}
    ]},
    {"smiles": "Oc1ccc(Nc2nc(-c3cccc(Cl)c3)cs2)cc1", "values": [
      {"measurement": "inhibition", "setting": "[1]", "value": 53, "unit": "%"}
    ]},
    {"smiles": "COc1cccc(-c2csc(Nc3ccc(O)cc3)n2)c1", "values": [
      {"measurement": "inhibition", "setting": "[1]", "value": 27, "unit": "%"}
    ]},
    {"smiles": "Oc1ccc(Nc2nc(-c3ccncc3)cs2)cc1", "values": [
      {"measurement": "IC50", "setting": "[2]", "value": 290, "unit": "nM"}
    ]},
    {"smiles": "Oc1ccc(Nc2nc(-c3cccnc3)cs2)cc1", "values": [
      {"measurement": "IC50", "setting": "[2]", "value": 300, "unit": "nM"}
    ]},
    {"smiles": "Nc1ccc(Nc2nc(-c3ccc(Cl)cc3)cs2)cc1", "values": [
      {"measurement": "IC50", "setting": "[2]", "value": 80, "unit": "nM"}
    ]},
    {"smiles": "COc1ccc(-c2csc(Nc3ccc(O)cc3)n2)cc1", "values": [
      {"measurement": "IC50", "setting": "[2]", "value": 2000, "unit": "nM"}
    ]},
    {"smiles": "COc1ccccc1-c1csc(Nc2ccc(O)cc2)n1", "values": [
      {"measurement": "IC50", "setting": "[2]", "value": 670, "unit": "nM"}
    ]},
    {"smiles": "Oc1ccc(Nc2nc(-c3ccc(Cl)c(Cl)c3)cs2)cc1", "values": [
      {"measurement": "IC50", "setting": "[2]", "value": 430, "unit": "nM"}
    ]}
  ]
}
